TAAR1 agonist: human TAAR1 agonists, primary screen, Fluo-8 calcium fluorescence, CHO RD-HGA16 cells. Trace amine-associated receptor 1 (Homo sapiens), Q96RJ0. vehicle wells 0%, saturating PEA agonist 100%. activation, % at 3 µM. 0.99% of 360,000 active;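 active = activation above the mean activation of all test compounds in the run plus 3 SD, cut at about 38% in these data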
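System: CHO-derived RD-HGA16 cells with stable Gα16 and human TAAR1 / Times: 17-24 h plating, Fluo-8 75 min 37 °C, 30 min RT / Technique: calcium-sensitive Fluo-8 signal, excitation 470-495, emission 515-575 nm / Measure: % activation relative to PEA EC100 response / Benchmarks: DMSO and PEA EC100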
OX1R antag-1: OX1R (HCRTR1) antagonists, primary screen, fluorescence, CHO/OX1R cells, Fluo-8 calcium, orexin A; Fluo-8 calcium fluorescence; inhibition, % at 5 µM; Orexin/Hypocretin receptor type 1 (Homo sapiens), O43613; 0.43% of 330,000 active;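 active = inhibition above its plate's threshold, mean inhibition of all tested compounds on the plate plus 3 SD, cut at about 37% in these data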;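 also: 0% = orexin A challenge wells and 100% = SB-334867-A antagonist wells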
Target sequence (O43613 whole entry, looked up): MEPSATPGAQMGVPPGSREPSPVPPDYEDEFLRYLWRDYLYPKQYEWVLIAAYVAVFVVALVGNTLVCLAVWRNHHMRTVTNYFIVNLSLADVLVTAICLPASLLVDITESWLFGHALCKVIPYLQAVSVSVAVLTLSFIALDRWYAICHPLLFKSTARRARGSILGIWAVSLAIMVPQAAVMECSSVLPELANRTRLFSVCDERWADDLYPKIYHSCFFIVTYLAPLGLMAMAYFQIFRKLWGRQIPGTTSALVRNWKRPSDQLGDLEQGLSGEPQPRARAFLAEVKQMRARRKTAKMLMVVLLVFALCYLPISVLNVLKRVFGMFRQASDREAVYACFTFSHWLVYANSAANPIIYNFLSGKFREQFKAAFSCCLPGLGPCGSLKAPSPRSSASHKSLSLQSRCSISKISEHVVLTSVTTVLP
TAAR1 antag: human TAAR1 antagonists, primary screen, Fluo-8 calcium fluorescence, CHO RD-HGA16 cells; Trace amine-associated receptor 1 (Homo sapiens), Q96RJ0; antagonist; inhibition, % at 3 µM; 1.5% of 360,000 active; AID 624466, 2012;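 active = inhibition above a per-plate cutoff, the mean inhibition of test compounds on that plate plus 3 SD, cut at about 49% in these data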;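 also: 0% = DMSO plus EC80 beta-PEA response and 100% = DMSO alone without agonist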
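Test system: hTAAR1-expressing CHO RD-HGA16 cells, Gα16-coupled; Probe or stimulus: EC80 β-phenethylamine stimulus; Compound dosing: single nominal final test compound concentration of 3 µM; Timing: 140 s kinetic read after compound, 140 s after agonist; Signal: Fluo-8 calcium-sensitive fluorescence; Measure: % inhibition of agonist calcium response; Controls: DMSO and EC80 PEA controls.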
OX1R antag-2: antagonists of human orexin 1 receptor (OX1R) | Orexin/Hypocretin receptor type 1 (Homo sapiens), O43613 | OX1R-expressing cells, FRET antagonist read-out | inhibition, % at 6.6 µM | 1.8% of 330,000 active | AID 485270, 2010; in the data active = inhibition mostly above about 38%, no sharp cut-off; inactive = mostly below about 40%;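 also: 0% = agonist challenge alone and 100% = reference antagonist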
CHO parental Ca: ATP-evoked calcium signal inhibitors, parental CHO, primary screen, counter-screen for OX1R antagonist project, cell-based, fluorescence, Fluo-8 calcium dye. parental CHO-K1, ATP-induced calcium, Fluo-8 fluorescence. inhibition, % at 5.6 µM. 0.63% of 330,000 active. AID 463079, 2010;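 active = inhibition above that plate's mean sample inhibition plus 3 SD, cut at about 26% in these data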;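 also: 0% = ATP-challenged DMSO wells and 100% = DMSO wells without ATP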
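test system = CHO parental line | reagent = ATP stimulus | measured by = intracellular calcium via Fluo-8 no-wash fluorescent dye | control set = ATP and no-ATP DMSO wells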
GalR3 antag: GalR3 antagonists in HEK293 cells, primary screen, cell-based, fluorescence readout; Galanin receptor type 3 (Homo sapiens), O60755; HEK293 GalR3-CNG cAMP membrane potential fluorescence; galR3 body fused to GalR1 C-terminus; inhibition, % at 3 µM; 0.44% of 360,000 active;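 active = inhibition above the screen-wide average plus 3 SD, cut at about 13% in these data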;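 also: forskolin and galanin both at EC90 stimulate the cells; cAMP rise reported by CNG channel membrane potential dye signal; 0% = forskolin plus galanin with DMSO and 100% = forskolin alone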
nonsel antag count: nonselective antagonists in TAAR1 counter-screen cells, counter-screen for hTAAR1 antagonist project, cell-based, fluorescence, calcium; shares compounds with TAAR1 antag; counterscreen cell line, antagonist mode; inhibition, % at 3 µM; 77% of 2,400 active; AID 651780, 2012; in the data active = inhibition above about 22%;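 also: CHO-Ga16 host cells stimulated with ATP at an EC80 level; 0% = agonist EC80 plus vehicle and 100% = vehicle without agonist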
TAAR1 antag conf: human TAAR1 antagonists, retest of hits, confirmation, cell-based, fluorescence. TAAR1-expressing cells, fluorescence antagonist read-out. inhibition, % at 3 µM. shares compounds with TAAR1 antag. AID 651785, 2012. 40% of 2,400 active; in the data active = inhibition above about 49%;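 also: CHO-Ga16 host cells challenged with agonist PEA near its EC80; 0% = agonist at EC80 plus vehicle and 100% = vehicle with no agonist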
Ga16 ag counter: calcium activation in Ga16-expressing cells, counter-screen for TAAR1 antagonist project, cell-based, fluorescence; activation, % at 3 µM; shares compounds with TAAR1 antag; agonist counterscreen; 18% of 2,400 active; in the data active = activation above about 12%;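 also: 0% = vehicle wells and 100% = saturating stimulus response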
TAAR1 ag count: TAAR1 activation by candidate antagonists – cell-based, fluorescence, counter-screen for TAAR1 antagonist project; shares compounds with TAAR1 antag; hTAAR1 cell line, agonist mode; activation, % at 3 µM; 2% of 2,400 active; in the data active = activation above about 37%;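 also: CHO cells stably expressing TAAR1 with calcium dye readout; 0% = DMSO vehicle and 100% = full agonist response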
Starred values were filed as active, the others as inactive; x = no result given. Hits are enriched below; roughly 4.3% of the tested compounds scored in any of these assays.

SMILES	TAAR1 agonist	OX1R antag-1	TAAR1 antag	OX1R antag-2	CHO parental Ca	GalR3 antag	nonsel antag count	TAAR1 antag conf	Ga16 ag counter	TAAR1 ag count
CCCC(=O)N1CCCC1(C)C(=O)Nc1ccc(OC(F)F)cc1 (stereo not drawn)	0	x	-14	x	x	4	x	x	x	x
O=C(Nc1cccc(S(=O)(=O)C(F)F)c1)c1ccc(Cl)c(S(=O)(=O)N2CCOCC2)c1	35	15	74*	12	6	-1	50*	65*	19*	23
Cc1cc(C)nc(Nc2nc(C(N)Cc3ccc(F)cc3)cs2)n1 (stereo not drawn)	28	x	2	x	x	-3	x	x	x	x
COc1ccc(CN(C)C(=O)C(Cc2ccccc2)NC(=O)c2ccccc2)c(OC)c1 (stereo not drawn)	6	-27	67*	23	-28	-5	30*	50*	5	4
O=C(/C=C/c1cn(-c2ccccc2)nc1-c1cccc(Cl)c1)N1CCN(c2ccccn2)CC1	0	-23	53*	14	-21	-4	18	31	3	4
CNS(=O)(=O)c1cccc(C(=O)OCC(=O)/C=C2/N(C)c3ccccc3C2(C)C)c1	14	12	42	10	30	-7	x	x	x	x
CC(C)OCCCNC(=O)c1cc(-c2cccs2)nc2ccccc12	17	-26	57*	9	-14	-8	31*	49	7	11
COc1ccc(OCC(=O)Nc2cccc(NC(=O)COc3ccc(OC)cc3)n2)cc1	14	-25	32	17	-14	-5	x	x	x	x
O=C(Nc1ccc(S(=O)(=O)Nc2ncccn2)cc1)C12CC3CC(CC(Cl)(C3)C1)C2	4	-7	-5	2	-9	-6	x	x	x	x
Cc1cccc(C)c1-n1nnnc1C1(C)CCC(=O)N1c1ccc(N2CCOCC2)cc1 (stereo not drawn)	0	x	5	x	x	-6	x	x	x	x
O=C(Nc1ccccc1)c1cccc(N2C(=O)C3C4CC(C(Br)C4Br)C3C2=O)c1 (stereo not drawn)	24	-4	72*	26	-5	-3	38*	64*	19*	22
CCC(=C(c1ccccc1)c1ccc(OCCN(C)C)cc1)c1ccccc1	18	x	-32	x	x	4	x	x	x	x
CC(C)(C)c1ccc(-c2nc(-c3ccncc3)no2)cc1	-3	-16	106*	15	0	-8	15	19	13*	26
COc1ccc(C(C(=O)NC2CCCCC2)N(Cc2ccco2)C(=O)c2snc(C(N)=O)c2N)cc1 (stereo not drawn)	15	x	71*	x	x	-9	31*	53*	9	8
CC12CCC(=O)N1C(C(=O)Nc1nc3ccc(Cl)cc3s1)CS2 (stereo not drawn)	-1	-21	-3	29	-25	-3	x	x	x	x
COc1cc(/C=C2\CC/C(=C\c3cc(OC)c(OC)c(OC)c3)C2=O)cc(OC)c1OC	2	-32	15	15	-21	-5	x	x	x	x
